Screening data from PubChem.
TAAR1 agonist – human TAAR1 agonism; hit rate 0.99% among 360,000; Q96RJ0; CHO RD-HGA16 TAAR1, Fluo-8 calcium fluorescence; vehicle wells 0%, saturating PEA agonist 100%; AID 624467; activation, % at 3 µM;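 active = activation above the mean activation of all test compounds in the run plus 3 SD, cut at about 38% in these data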
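System: CHO-derived RD-HGA16 cells with stable Gα16 and human TAAR1 / Times: 17-24 h plating, Fluo-8 75 min 37 °C, 30 min RT / Technique: calcium-sensitive Fluo-8 signal, excitation 470-495, emission 515-575 nm / Measure: % activation relative to PEA EC100 response / Benchmarks: DMSO and PEA EC100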
TAAR1 antagonist – antagonists of human TAAR1. CHO RD-HGA16 TAAR1, Fluo-8 calcium fluorescence, antagonist. inhibition, % at 3 µM. hit rate 1.5% among 360,000. AID 624466;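 active = inhibition above a per-plate cutoff, the mean inhibition of test compounds on that plate plus 3 SD, cut at about 49% in these data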
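Material: CHO RD-HGA16 cells bearing hTAAR1; compound dosing: one-point dosing, 3 µM nominal final; schedule: dye loading 75 min at 37 °C, then 30 min room temperature; measured by: calcium fluorescence with Fluo-8; control set: vehicle and agonist controls; replication: n of 1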
M1 antag – antagonists of human M1 muscarinic receptor. CHO-K1 hM1, Fluo-8 calcium fluorescence, ACh EC80 antagonist. inhibition, % at 3 µM. AID 588852. hit rate 1.3% among 360,000. P11229;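 active = percent inhibition above its own plate's cutoff, namely the mean of that plate's compound wells plus 3 SD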;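 note: peak over basal fluorescence ratio during 140 s after agonist addition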
Target sequence (P11229 whole entry, looked up): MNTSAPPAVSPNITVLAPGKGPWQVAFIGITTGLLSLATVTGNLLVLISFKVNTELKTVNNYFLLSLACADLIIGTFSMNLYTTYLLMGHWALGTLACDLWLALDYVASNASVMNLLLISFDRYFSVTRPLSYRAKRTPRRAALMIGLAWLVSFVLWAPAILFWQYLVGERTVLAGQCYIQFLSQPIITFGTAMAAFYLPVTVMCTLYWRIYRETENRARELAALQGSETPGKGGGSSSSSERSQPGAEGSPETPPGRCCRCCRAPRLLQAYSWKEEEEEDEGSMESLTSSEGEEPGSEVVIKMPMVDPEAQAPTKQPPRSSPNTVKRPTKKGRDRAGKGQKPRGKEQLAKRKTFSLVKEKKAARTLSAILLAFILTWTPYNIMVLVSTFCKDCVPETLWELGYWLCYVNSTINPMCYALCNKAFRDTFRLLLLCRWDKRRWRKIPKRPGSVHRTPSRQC
CHRM1 PAM – human CHRM1 positive allosteric modulation. P11229. CHO-K1 hM1, Fluo-8 calcium fluorescence, ACh EC20; 0% = ACh EC20, 100% = maximal ACh. activation, % at 3 µM. hit rate 0.088% among 360,000. AID 588819; in the data active = activation above about 19%, passing the limit was not always enough
M1 ag – agonists of human M1 muscarinic receptor; P11229; activation, % at 3 µM; hit rate 0.33% among 360,000; CHO-K1 hM1, Fluo-8 calcium fluorescence, agonist mode; 0% DMSO, 100% acetylcholine EC100;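 active = activation above the run's mean compound activation plus 3 SD, cut at about 16% in these data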;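 note: peak over basal fluorescence ratio within a 140 s kinetic read after compound addition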
Each line names hits and unclear results; the compound was inactive in the other large screens; ! = not confirmed by another sample. Only some compounds are listed: those with a hit (about 3.4% of all), similar ones and a draw of the others.

CCc1ccc(C(CNC(=O)c2ccc3c(=O)n(-c4ccccc4F)c(=S)[nH]c3c2)N(C)C)cc1 (stereo unspecified)	M1 antag 37
COc1ccc(-c2cc(C(=O)N3CCN(c4ccccc4O)CC3)c3ccccc3n2)cc1	TAAR1 antagonist 62
OC(COCc1ccco1)CN1CCN(C(c2ccccc2)c2ccccc2)CC1 (stereo unspecified)	M1 antag 66.5
CN(C)c1ccc(-c2csc(C(O)c3ccccc3)n2)cc1 (stereo unspecified)	none
CC(Oc1ccc(C#N)cc1)C(=O)Nc1ccc(-n2cnnn2)cc1 (stereo unspecified)	TAAR1 agonist 44, M1 ag 17
Cn1c(-c2cccc([N+](=O)[O-])c2)cnc1NCc1cccc([N+](=O)[O-])c1	none
CCCS(=O)(=O)c1c(S(=O)(=O)CCC)c2c(C)cccn2c1C(=O)OC	none
CCCCCC(=O)Nc1ccc(N2CCN(CC)CC2)c(Cl)c1	M1 antag 69
CN(C)Cc1ccc(F)cc1Sc1ccc(Cl)cc1Cl	M1 antag 52
CN(c1ccccc1)S(=O)(=O)c1cccc(C(=O)Nc2cccc(C(=O)NC3CC3)c2)c1	none
O=c1[nH]c(-c2ccccc2)nc(CN2CCCCC2)c1O	CHRM1 PAM 29
COC(=O)[C@H](NC(=O)c1cc(-c2ccccc2)sc1N)C(C)C	none (no result: M1 antag, CHRM1 PAM, M1 ag)
COc1ccc(-c2csc(C(O)c3ccc(F)cc3)n2)cc1 (stereo unspecified)	TAAR1 agonist 62, TAAR1 antagonist 78
COc1ccc(CC(N)c2csc(NC(=O)c3cccc(OC(F)(F)F)c3)n2)cc1 (stereo unspecified)	none
CCCCc1cc(=O)oc2cc(C)c(CN3CCCC3)c(O)c12	none
CN(C)CCC(=O)N1c2ccccc2Sc2ccc(Cl)cc21	M1 antag 99
CC(=O)c1ccc(NC(=O)C2CC2c2ccccc2)cc1 (stereo unspecified)	none
CC(CN1CCCCC1)OC(=O)c1cc2ccccc2o1 (stereo unspecified)	M1 antag 36.9
CN(C(=O)[C@H]1O[C@@H](n2cnc3c(=O)[nH]c(N)nc32)[C@H](O)[C@@H]1O)C1CCCCC1	none (no result: M1 antag, CHRM1 PAM, M1 ag)
COc1ccc(NC(=O)COc2ccc(N(C)S(=O)(=O)c3ccc(Cl)cc3)cc2)cc1OC	TAAR1 antagonist 61, M1 antag 38
Cc1ccc(-c2cc(C(=O)N3CCN(c4ncccn4)CC3)c3cc(Br)ccc3n2)o1	TAAR1 antagonist 59
Cc1ccc(C(=O)NC2CCCCN(C)C2=O)c(C)c1 (stereo unspecified)	none (no result: M1 antag, CHRM1 PAM, M1 ag)
N#Cc1ccc(-c2ccc(OCC(O)Cn3nnc4ccccc43)cc2)cc1 (stereo unspecified)	TAAR1 antagonist 55.7
Cc1ccc(C(CNS(=O)(=O)c2ccc([N+](=O)[O-])cc2)N2CCN(C)CC2)cc1 (stereo unspecified)	none
COc1cccc(N2CN(C3CCCCC3)CNC2=S)c1	none
Cc1c(Cl)cccc1NC(=S)N(CCCN1CCOCC1)Cc1cccs1	M1 antag 82
Cn1c(=O)c(-c2ccccc2[N+](=O)[O-])c(Cl)c2ccccc21	none
COc1ccc(/C=N/OCC(=O)NCc2cccs2)c(OC)c1	CHRM1 PAM 36
O=C(C[C@@H]1C=C[C@@H](NC(=O)C2CC2)[C@@H](CO)O1)NCc1ccccc1Cl	none (no result: M1 antag, CHRM1 PAM, M1 ag)
Cc1nc(CN2CCCCC2)c(O)c(=O)[nH]1	none
CCOC(=O)[C@@H]1CSCCS(=O)(=O)N1C(=O)[C@H](C)NC(=O)OC(C)(C)C	none (no result: M1 antag, CHRM1 PAM, M1 ag)
COc1ccc(Cc2c(-c3cccc(Cl)c3)nc3ccc(Cl)cn23)c(C)c1	none
CCCCn1c(/N=C/c2ccc(N(C)C)cc2)nc2ccccc21	CHRM1 PAM 21
CCCC(=O)OC[C@H]1CN(C2CCCC2)S(=O)(=O)c2c(F)cccc2O1	none (no result: M1 antag, CHRM1 PAM, M1 ag)
CC(C)Oc1cccc(C(=O)Nc2ccc(N3CCN(C)CC3)cc2)c1	none
O=C(O)C1CCC(CNCc2ccccc2Cl)CC1 (stereo unspecified)	none
CCCCS(=O)(=O)N1C2=NC(C(=O)OCC)=C(C(=O)OCC)C3N(Cc4ccc(Br)cc4)c4ccccc4[C@]23C[C@H]1C(=O)OC (stereo partly specified)	none (no result: M1 antag, CHRM1 PAM, M1 ag)
CC(C)Oc1ccc(C(CCN)C2CCCCC2)cc1 (stereo unspecified)	TAAR1 agonist 47
CN1CCC(Oc2ccc(Sc3ccccc3)cc2)CC1	none
COc1ccc(C(CCNCc2ccc(OC(C)C)cc2)c2ccccc2OC)cc1 (stereo unspecified)	TAAR1 agonist 38
COc1ccc(CNC(=O)c2cc3c(C)nc4ccccc4c3o2)c(OC)c1	M1 antag 37 (no result: TAAR1 agonist, TAAR1 antagonist)
O=C(NCCC1=CCCCC1)C(=O)NCCc1ccc(Cl)cc1	none
CCOc1ccc(CN2CCN(Cc3cc4ccccc4[nH]3)CC2CCO)cc1 (stereo unspecified)	TAAR1 agonist 42
COc1ccc(NS(=O)(=O)c2cccc(C(=O)NCC3(N4CCOCC4)CCCCC3)c2)cc1	none
O=C(NCC1CCN(Cc2ccccc2F)CC1)C1CCCN(c2ncnc3c2nc2n3CCCCC2)C1 (stereo unspecified)	M1 antag 90.6
COc1cc(C(=O)OCC(=O)Nc2sccc2C(N)=O)cc(OC)c1OC	none
NC(Cc1ccc(Cl)cc1)c1csc(NC(=O)NCC2CCCCC2)n1 (stereo unspecified)	TAAR1 agonist 46.1
NS(=O)(=O)c1ccc(NC(=S)NCc2ccc(F)cc2)cc1	none
C(=C\c1ccccc1)/CN1CCN(C(c2cc3ccccc3o2)c2nnnn2-c2ccc3c(c2)OCCO3)CC1 (stereo unspecified)	M1 antag 76
CC1c2cc3c(cc2CCN1CC(=O)Nc1ccccc1)OCCCO3 (stereo unspecified)	M1 antag 33
C[C@]12Cc3ccccc3C1CC1=N[C@@H](c3ccc(C(F)(F)F)cc3)O[C@@]13C[C@@H]2C(=O)N3C1CCN(Cc2ccccc2)CC1 (stereo partly specified)	none (no result: M1 antag, CHRM1 PAM, M1 ag)
COC(=O)C1=C(C)N(Cc2ccc(Cl)cc2)C(=S)NC1c1ccc(Br)cc1 (stereo unspecified)	none (no result: M1 antag, CHRM1 PAM, M1 ag)
O=C(Nc1ccc2c(c1)OCO2)Nc1ccccc1F	none
Cc1ccc(NC(=O)c2cc(-c3cccs3)nc3ccccc23)nc1	TAAR1 antagonist 53
N#Cc1ccc(OCC(O)CN2CCN(C(c3ccccc3)c3ccccc3)CC2)cc1 (stereo unspecified)	M1 antag 87.5
